From ChEMBL document CHEMBL1154491, “Synthesis, structure, antimicrobial and antioxidant investigations of dicoumarol and related compounds” (Eur J Med Chem, 2008)
In brackets after ≈: the same amount, converted by molar mass. Activity calls are given as the source filed them. No cut-off for these calls is given here.

Tests used:
Mus musculus = test: Acute toxicity in mouse at 2 g/kg; details: in vivo
[1] = system: Staphylococcus epidermidis; test: Antimicrobial activity against 1.6X10'-3 cfu/ml Staphylococcus epidermidis ATCC 12228 after 1 to 4 days; type: functional
In short: (§1)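 Compounds were dissolved in acetone (10 mg/mL stock) and diluted with culture medium into serial dilutions. Tests used Mueller-Hinton broth with 1% Tween 20, incubated aerobically at 36 ± 1 °C for 1–4 days alongside duplicate blanks. Growth was scored by turbidimetry or by plating on agar, and MIC was recorded.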

[2] = Antioxidant activity assessed as ABTS radical scavenging activity by TEAC method; type: functional
In short: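 The ABTS radical cation was diluted in PBS, pH 7.4, to an absorbance of 0.70 ± 0.02 at 734 nm at 37 °C. Graded dilutions of compound were added, and absorbance was read at 5, 10, 15 and 20 min after addition.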

Staphylococcus aureus = test: Antimicrobial activity against 1.5X10'-3 cfu/ml Staphylococcus aureus ATCC 6538 after 1 to 4 days; type: functional
In short: as §1

Cutibacterium acnes = test: Antimicrobial activity against 1X10'-3 cfu/ml Propionibacterium acnes ATCC 11827 after 1 to 4 days; type: functional
In short: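 Compounds were taken from an acetone stock (10 mg/mL), diluted in culture medium and set up as serial dilutions with duplicate blanks. After 1–4 days of incubation, bacterial growth was estimated by turbidimetry or agar plating to give the MIC.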

Compound	Activity (Mus musculus)	MIC [1] [µg/mL]	Activity [2]	MIC (Staphylococcus aureus) [µg/mL]	MIC (Cutibacterium acnes) [µg/mL]
O=c1c(C(c2ccc([N+](=O)[O-])cc2)c2c(O)oc3ccccc3c2=O)c(O)oc2ccccc12	Non-toxic	1.3 (≈ 2.84 µM)	Active	3.7 (≈ 8.09 µM)	0.5 (≈ 1.09 µM)
O=c1oc2ccccc2c(O)c1C(c1cc([N+](=O)[O-])ccc1O)c1c(O)c2ccccc2oc1=O			Active		
O=c1c(C(c2ccccc2)c2c(O)oc3ccccc3c2=O)c(O)oc2ccccc12			Active		
Cc1ccc(C(c2c(O)c3ccccc3oc2=O)c2c(O)c3ccccc3oc2=O)cc1	Non-toxic		Active		
COc1cc(C(c2c(O)oc3ccccc3c2=O)c2c(O)oc3ccccc3c2=O)cc(OC)c1OC			Active		
O=c1c(C(c2ccc(C(c3c(O)oc4ccccc4c3=O)c3c(O)oc4ccccc4c3=O)cc2)c2c(O)oc3ccccc3c2=O)c(O)oc2ccccc12	Non-toxic		Active		
COc1ccc(C(c2c(O)c3ccccc3oc2=O)c2c(O)c3ccccc3oc2=O)cc1	Non-toxic		Active		
O=c1oc2ccccc2c(O)c1C(c1cccc(O)c1O)c1c(O)c2ccccc2oc1=O	Non-toxic	1.9 (≈ 4.28 µM)	Active	6.5 (≈ 14.6 µM)	0.5 (≈ 1.13 µM)
